Measurements: ChEMBL document CHEMBL4725272, “Studies on the stereoselective synthesis and immunosuppressive activity of dihydroartemisinin-O-glycoside derivatives” (Bioorg Med Chem Lett, 2020)
pIC50: −log10 of the molar value.

Assays:
[1] = (§1) Inhibition of human CD8+ve […] cell proliferation; type: functional, tissue-based; conditions: CD8-positive T cell
Procedure, shortened: (§2)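 Human T cells, proliferation inhibition measured over a dose series, run in triplicate (n=3). IC50 was taken from dose-response curves fitted by four-parameter non-linear regression.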

[2] = (§3) Inhibition of human CD4+ve Th cell proliferation; type: functional, tissue-based; procedure, shortened: as §2
[3] = Inhibition of T cell (unknown origin) proliferation; type: functional, tissue-based
[4] = Inhibition of B cell (unknown origin) proliferation; type: functional, tissue-based
T cell = assay: Immunosuppressive activity in human primary T-cells extracted form PBMC assessed as inhibition of CD3/CD28-induced IFN-gamma recovery in cell culture media at 2-32 uM incubated for 120 hrs by ELISA; type: functional, tissue-based; conditions: dose microM 2-32, time 120.0 hrs
CD8-positive T cell = assay: as §1; type: functional, tissue-based; procedure, shortened: as §2
CD4+ve Th = assay: as §3; type: functional, tissue-based; procedure, shortened: as §2
[5] = Inhibition of human T cell proliferation relative to control; type: functional
[6] = Immunosuppressive activity in human primary T-cells extracted from PBMC assessed as inhibition of CD3/CD28-induced IFN-gamma recovery in cell culture media incubated for 120 hrs by ELISA relative to control; type: functional

Row | SMILES | pIC50 [1] | pIC50 [2] | further results
1 | C[C@H]1[C@@H](O[C@H]2O[C@H](CO)[C@@H](O)[C@H](O)[C@@H]2O)O[C@@H]2O[C@@]3(C)CC[C@H]4[C@H](C)CC[C@@H]1[C@@]24OO3 | < 4.49 | < 4.49 | –
2 | C[C@H]1[C@@H](O[C@H]2O[C@H](CO)[C@@H](O)[C@H](O)[C@H]2O)O[C@@H]2O[C@@]3(C)CC[C@H]4[C@H](C)CC[C@@H]1[C@@]24OO3 | 4.71 | 4.75 | –
3 | C[C@H]1[C@@H](O[C@@H]2O[C@H](CO)[C@@H](O[C@H]3O[C@H](CO)[C@@H](O)[C@H](O)[C@H]3O)[C@H](O)[C@H]2O)O[C@@H]2O[C@@]3(C)CC[C@H]4[C@H](C)CC[C@@H]1[C@@]24OO3 | 5.40 | 5.04 | –
4 | C[C@H]1[C@@H](O[C@H]2OC[C@H](O)[C@H](O)[C@H]2O)O[C@@H]2O[C@@]3(C)CC[C@H]4[C@H](C)CC[C@@H]1[C@@]24OO3 | 4.89 | 4.85 | –
5 | C[C@H]1[C@@H](O)O[C@@H]2O[C@@]3(C)CC[C@H]4[C@H](C)CC[C@@H]1[C@@]24OO3 [ARTENIMOL] | 5.26 | 5.39 | –
6 | C[C@H]1[C@@H](O[C@H]2O[C@H](CO)[C@H](O)[C@H](O)[C@H]2O)O[C@@H]2O[C@@]3(C)CC[C@H]4[C@H](C)CC[C@@H]1[C@@]24OO3 | 5.06 | 4.98 | –
7 | C[C@H]1[C@@H](O[C@H]2OC[C@@H](O)[C@H](O)[C@H]2O)O[C@@H]2O[C@@]3(C)CC[C@H]4[C@H](C)CC[C@@H]1[C@@]24OO3 | 5.02 | 4.96 | –
8 | C[C@H]1[C@@H](OCCN)O[C@@H]2O[C@@]3(C)CC[C@H]4[C@H](C)CC[C@@H]1[C@@]24OO3 | 5.87 | 5.98 | pIC50 [3]: 5.92; pIC50 [4]: 5.59
9 | C[C@H]1[C@H](O[C@@H]2O[C@H](CO)[C@@H](O)[C@H](O)[C@@H]2O)O[C@@H]2O[C@@]3(C)CC[C@H]4[C@H](C)CC[C@@H]1[C@@]24OO3 | 5.58 | 5.46 | inhibition (T cell): Dose-dependent effect; inhibition (CD8-positive T cell): Dose-dependent effect; inhibition (CD4+ve Th): Dose-dependent effect; inhibition (INH) [5]: 88%; inhibition (INH) [6]: 98%
10 | C[C@H]1[C@H](O[C@H]2O[C@@H](C)[C@H](O)[C@@H](O)[C@H]2O)O[C@@H]2O[C@@]3(C)CC[C@H]4[C@H](C)CC[C@@H]1[C@@]24OO3 | 5.47 | 5.42 | inhibition (T cell): Dose-dependent effect; inhibition (CD8-positive T cell): Dose-dependent effect; inhibition (CD4+ve Th): Dose-dependent effect
